target: Neuronal acetylcholine receptor; alpha4/beta2 (Rattus norvegicus, UniProt P09483+P12390); test: Inhibition of [3H]cytisine binding to alpha4beta2 nACHR in Wistar rat cerebral cortical membrane
Method in brief: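 Male Wistar rat (150-250 g) cerebral cortex homogenized at 0-4 °C in 50 mM Tris HCl pH 7.4 with 120 mM NaCl, 5 mM KCl, 1 mM MgCl₂, 2.5 mM CaCl₂, then washed twice by centrifugation at 27 000g. Membranes incubated with test drug and 1 nM ³H-cytisine (final) for 90 min at 2 °C. Nonspecific binding defined with 100 µM (-)-nicotine. Bound label collected on GF/C filters and counted by liquid scintillation.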

Chain of Neuronal acetylcholine receptor; alpha4/beta2 (P09483 whole entry): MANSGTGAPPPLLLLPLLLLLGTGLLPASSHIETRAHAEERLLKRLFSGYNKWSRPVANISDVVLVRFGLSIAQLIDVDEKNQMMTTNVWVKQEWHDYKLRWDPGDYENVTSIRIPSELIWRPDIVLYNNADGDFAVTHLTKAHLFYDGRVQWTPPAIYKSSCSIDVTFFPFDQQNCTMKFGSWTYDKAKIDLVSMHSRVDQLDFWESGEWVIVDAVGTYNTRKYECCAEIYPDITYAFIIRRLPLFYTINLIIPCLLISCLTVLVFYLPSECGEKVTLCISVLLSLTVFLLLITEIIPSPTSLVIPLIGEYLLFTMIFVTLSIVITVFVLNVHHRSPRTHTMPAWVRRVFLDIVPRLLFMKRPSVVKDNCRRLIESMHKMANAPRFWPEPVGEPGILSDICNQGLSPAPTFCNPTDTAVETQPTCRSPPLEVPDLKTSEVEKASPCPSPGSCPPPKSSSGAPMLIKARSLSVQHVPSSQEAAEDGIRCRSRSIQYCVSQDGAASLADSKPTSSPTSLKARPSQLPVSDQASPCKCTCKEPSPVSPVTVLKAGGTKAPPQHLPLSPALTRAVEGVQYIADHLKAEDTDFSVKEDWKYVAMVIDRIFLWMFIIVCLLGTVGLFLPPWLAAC
Chain of Neuronal acetylcholine receptor; alpha4/beta2 (P12390 whole entry): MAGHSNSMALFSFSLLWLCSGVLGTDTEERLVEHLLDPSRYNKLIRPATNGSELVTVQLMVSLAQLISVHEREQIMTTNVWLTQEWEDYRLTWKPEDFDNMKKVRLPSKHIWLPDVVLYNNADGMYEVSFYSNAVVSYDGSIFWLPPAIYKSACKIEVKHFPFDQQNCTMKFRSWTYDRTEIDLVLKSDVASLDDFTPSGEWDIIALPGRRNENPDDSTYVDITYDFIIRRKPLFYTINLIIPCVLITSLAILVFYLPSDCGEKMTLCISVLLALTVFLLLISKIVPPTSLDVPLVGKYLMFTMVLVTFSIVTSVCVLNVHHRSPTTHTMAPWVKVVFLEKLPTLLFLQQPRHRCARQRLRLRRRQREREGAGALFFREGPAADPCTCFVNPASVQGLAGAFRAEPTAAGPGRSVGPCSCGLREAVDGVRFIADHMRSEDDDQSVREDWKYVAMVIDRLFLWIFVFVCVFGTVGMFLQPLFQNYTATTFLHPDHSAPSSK

In order of rising IC50:
1. C=COc1cc(N2CCCNCCC2)cnc1Br  0.38 nM
2. Brc1ccc(N2CCCNCCC2)cn1  0.45 nM
3. C=COc1cc(N2CCCNCC2)cnc1Br  0.64 nM
4. c1cncc(N2CCCNCCC2)c1  0.9 nM
5. C/C=C\Oc1cncc(N2CCCNCC2)c1  1.3 nM
6. Clc1ncc(N2CCCNCC2)cc1Br  1.4 nM
7. Clc1cc(N2CCCNCC2)cnc1Br  1.4 nM
8. C/C=C\Oc1cncc(N2CCC3CCC(C2)N3)c1 (racemic)  1.9 nM
9. Clc1cncc(N2CCCNCCC2)c1  2 nM
10. Brc1cncc(N2CCCNCCC2)c1  2.8 nM
11. C/C=C\Oc1cncc(N2C3CCNCC2CC3)c1 (racemic)  3.1 nM
12. c1ncc(N2CCCNCC2)cc1C1CC1  5.8 nM
13. CCOc1cncc(N2CCC3CCC(C2)N3)c1 (racemic)  6.5 nM
14. COc1cncc(N2C3CCNCC2CC3)c1 (racemic)  10 nM
15. Oc1cc(N2CCCNCC2)cnc1I  22 nM
16. C#Cc1cncc(N2CCNCC2)c1  110 nM
17. Brc1ccc(N2CCNCC2)cn1  180 nM
18. C=COc1cncc(N2CCNCC2)c1  190 nM
19. Clc1ncc(N2CCNCC2)cc1Br  230 nM
20. Clc1cncc(OC2CCCNC2)c1 (racemic)  240 nM
21. COc1cncc(N2CCNCC2)c1  500 nM
22. Cc1ncc(N2CCNCC2)cc1Cl  520 nM
